# Active and inactive are the calls of the source.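 Rule for the calls: active = compounds whose mean IC50 across repeat dose response tests falls below a set limit; inactive = the rest.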
# Test system: AML12 mouse hepatocytes, BODIPY lipid droplet imaging
# Experiment: hepatocyte lipid droplet accumulation inhibitors, dose response, imaging, AML12 mouse hepatocytes, high-content (AID 463191)
# Conditions: cells loaded with 100 µM oleic acid
# In short: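 test system = mouse AML12 hepatocytes | also added = oleic acid, 100 µM | doses = Seven-point series from 32 to 0.5 µM, 0.32% DMSO | schedule = cells grown about 20 h at 37 °C, then overnight compound exposure | measure = IC50 from per-cell lipid droplet intensity | benchmarks = 5 µM Triacsin-C | replication = duplicate points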
row,Compound,IC50
1,COc1ccc(C(C(=O)NC2CCCC2)N(CCC(C)C)C(=O)CCC(=O)Nc2cc(C)on2)cc1 (stereo unspecified),5900 nM (inactive)
2,CCOc1ccc(CCNC(=O)Cn2c(-c3nonc3N)nc3ccccc32)cc1OCC,580 nM
3,CCOc1ccc(C(=O)OCC(=O)Nc2nc(OC)cc(OC)n2)cc1OCC,1120 nM
4,CCOc1ccc(CCNC(=O)COC(=O)/C=C/c2ccc(OC)c(OC)c2)cc1OCC,1500 nM
5,O=C(NCc1ccc2c(c1)OCO2)c1cc(-c2ccccc2)c(N2CCOCC2)s1,715 nM
6,CCc1nn2c(N3CCOCC3)cc(C)nc2c1-c1ccc(F)cc1,< 500 nM
7,CCOc1ccc(CCNC(=O)Cn2cccc2C(=O)c2ccccc2C)cc1OCC,867 nM
8,CCOc1ccc(CCNC(=O)Nc2ccccc2)cc1OCC,583 nM
9,COc1ccc(-c2csc(NC(=O)c3ccc(OCC(=O)N4CCOCC4)c(OC)c3)n2)cc1OC,1900 nM
10,CCOc1ccccc1NC(=O)C1CCN(C(=O)NCc2ccccc2)CC1,< 500 nM
11,CCn1cc(CCCC(=O)NCc2ccccc2OC)c2ccccc21,4000 nM
12,CCOc1ccc(CCNC(=O)c2cc(-c3ccccc3)c(N3CCOCC3)s2)cc1OCC,< 500 nM
13,COc1cc(NC(=O)c2cccs2)c(OC)cc1NC(=O)CCC(=O)Nc1ccc(C)cc1,790 nM
14,COc1cc(NC(=O)c2cccs2)c(OC)cc1NC(=O)CCC(=O)Nc1ccc2ncccc2c1,2230 nM
15,CCOc1ccc2nc(NC(=O)CSc3nc4ccccc4c(=O)n3Cc3ccco3)sc2c1,620 nM
16,CCCC1(c2ccccc2)NC(=O)N(CC(=O)Nc2cc(C)ccc2OC)C1=O (stereo unspecified),> 32000 nM (inactive)
17,COc1ccc(NC(=O)CCC(=O)Nc2cc(OC)c(NC(=O)c3cccs3)cc2OC)cc1,710 nM
18,CCOc1ccc(CCNC(=O)CN2C(=O)NC3(CCCC3)C2=O)cc1OCC,1070 nM
19,COc1ccc(C2(c3ccc(OC)cc3)NC(=O)N(CC(=O)Nc3cc(C)ccc3OC)C2=O)cc1,< 500 nM
20,CCOc1ccc(CCNC(=O)COC(=O)c2cc([N+](=O)[O-])ccc2N2CCOCC2)cc1OCC,3000 nM
21,COc1ccc(-c2csc(NNC3=NCCCCC3)n2)cc1,1420 nM
22,COCc1ccc(C(=O)NC2CCCc3c2cnn3-c2ccc(C)c(C)c2)o1 (stereo unspecified),2440 nM

row,Compound,IC50
1,CC(=O)Nc1ccc(-c2csc(NC(=O)Cc3cccc(F)c3)n2)cc1,1800 nM
2,O=C(NCc1ccccc1)C(c1ccccc1F)N(C(=O)c1csnn1)C1CCCC1 (stereo unspecified),3490 nM
3,CCOC(=O)N1CCN(C(=O)CSCC(=O)Nc2nc(-c3ccc(-c4ccccc4)cc3)cs2)CC1,14200 nM (inactive)
4,C/C(=N\Nc1ccc(S(=O)(=O)Nc2ccccc2)cc1[N+](=O)[O-])c1ccc(N2CCOCC2)cc1,1280 nM
5,CCCc1ccc(-c2csc(NC(=O)Cc3cccs3)n2)cc1,1480 nM
6,Cc1ccc(CNC(=O)c2ccc(N3CCC4(CC3)CC(c3ccccc3)=NO4)c(N)c2)cc1,3450 nM
7,COc1ccc(C(C(=O)NC(C)(C)C)N(Cc2cccs2)C(=O)CCC(=O)Nc2cc(C)on2)cc1 (stereo unspecified),4160 nM
8,Cc1cc(N2CCOCC2)n2nc(C)c(-c3ccc(Cl)cc3)c2n1,1310 nM
9,CCOc1cc2c(cc1OCC)C(c1ccccc1)N(c1ccccc1)C(=O)C2 (stereo unspecified),973 nM
10,CCOc1ccc(CCNC(=O)c2cc3sc(Cl)cc3n2C)cc1OCC,< 500 nM
11,CCC(C(=O)NCCc1ccccc1OC)n1nc(C)c2c(C)n(-c3ccccc3)nc2c1=O (stereo unspecified),3260 nM
12,Cc1cc(C)cc(NC(=O)CCC(=O)Nc2cc(C)on2)c1,7620 nM (inactive)
13,CCOc1ccc(CCNC(=O)/C=C/c2ccco2)cc1OCC,1050 nM
14,CC(C)Oc1ccc(C(=O)OC(C)C(=O)Nc2nc(-c3cccc([N+](=O)[O-])c3)cs2)cc1 (stereo unspecified),866 nM
15,Cc1ccc(-c2c(C)nn3c(N4CCOCC4)cc(C)nc23)cc1,633 nM
16,CCOc1ccc(CCNC(=O)CN2C(=O)c3cccnc3Oc3ccc(C)cc32)cc1OCC,< 500 nM
17,CCN(CC(=O)Nc1ccccc1C(F)(F)F)C(=O)c1cc(-c2cccs2)nn1-c1ccccc1,2030 nM
18,COc1ccccc1CNS(=O)(=O)c1ccc2c(c1)CC(C)N2C(=O)C1CCC1 (stereo unspecified),680 nM
19,CCOc1ccc(C(=O)CCC(=O)NCC(=O)OCc2ccccc2)cc1OCC,8000 nM (inactive)
20,CC1CCCN(C(=O)c2ccc3c(c2NCCO)C(=O)c2ccccc2C3=O)C1 (stereo unspecified),765 nM
21,O=C(Cc1cccc2ccccc12)Nc1nc(-c2cccc([N+](=O)[O-])c2)cs1,4300 nM
22,CCOc1ccc(CCNC(=O)CSc2cc(=O)n(C)c3ccccc23)cc1OCC,823 nM

row,Compound,IC50
1,Cc1ccc(-n2nc3c(=O)n(CC(=O)NC4CCCCC4)nc(C)c3c2C)cc1,4730 nM
2,O=C1C(NS(=O)(=O)c2ccccc2)=C(N2CCN(c3ccc(F)cc3)CC2)C(=O)c2ccccc21,1780 nM
3,COc1ccc(C(C(=O)NC(C)(C)C)N(Cc2ccc(F)cc2)C(=O)CCC(=O)Nc2cc(C)on2)cc1 (stereo unspecified),2040 nM
4,CCOc1ccc(C(C)NC(=O)Cc2ccccc2F)cc1OCC (stereo unspecified),6250 nM (inactive)
5,COc1ccc(C)cc1NC(=O)C/C(C)=N/NC(=O)Cc1cccc2ccccc12,13800 nM (inactive)
6,COc1ccc(C(=O)NC2CCCc3c2cnn3-c2cccc(C)c2C)o1 (stereo unspecified),2560 nM
7,Nc1nc(-c2ccccc2)c(N=Nc2cccc3ccccc23)s1,525 nM
8,COCCCn1c(SCC(=O)Nc2ccc(NC(=O)c3ccco3)c(OC)c2)nc2ccccc2c1=O,1850 nM
9,CCOc1ccc(CCNC(=O)CCCn2c(=O)c3cccn3c3cccnc32)cc1OCC,1880 nM
10,CCOc1ccc(CCNC(=O)CCC(=O)N2CCOc3ccccc32)cc1OCC,830 nM
11,COc1cccc(NC(=O)CCC(=O)Nc2cc(OC)c(NC(=O)c3cccs3)cc2OC)c1,754 nM
12,CCOc1ccc(CCNC(=O)C2CC=CCC2C(=O)OC(C)C)cc1OCC (stereo unspecified),746 nM
13,CCOc1ccc(CCNC(=O)CN2CCN(Cc3ccc(F)cc3)C2=O)cc1OCC,1830 nM
14,COc1ccc(CCNC(=O)c2ccc(CNc3nc(=S)[nH]c4ccccc34)cc2)cc1OC,1280 nM
15,CCCCOc1ccc(/C=C/C(=O)OCC(=O)c2c(N)n(C)c(=O)n(C)c2=O)cc1OCC,28800 nM (inactive)
16,CCOc1ccc(CCNC(=O)CCS(=O)(=O)c2ccc(Br)cc2)cc1OCC,3270 nM
17,COc1ccc(C(=O)OC(C)C(=O)Nc2cc(C(F)(F)F)ccc2Cl)c(OC)c1OC (stereo unspecified),850 nM
18,CCOc1ccc(CC(=O)Nc2ccc(NC(=O)c3ccco3)cc2)cc1OCC,2350 nM
19,CC1CCCN(C2=C(NS(=O)(=O)c3ccc(Br)cc3)C(=O)c3ccccc3C2=O)C1 (stereo unspecified),927 nM
20,CCCc1cc(N2CCCC2)n2nc(C)c(-c3ccccc3)c2n1,1100 nM
21,COc1cccc(CNC(=O)CCCc2c[nH]c3ccccc23)c1,6600 nM (inactive)
22,Cc1cc(C)c(C(=O)NC2CCCc3c2cnn3-c2cccc(C)c2C)o1 (stereo unspecified),21600 nM (inactive)

# — PubChem BioAssay AID463191 (Sanford-Burnham Center for Chemical Genomics, 2010)
